Measured values: article PMC6089219 (ACS chemical biology, 2018)

How the values were obtained:
[1] = biological target: T1, human ALDH1A2 (Homo sapiens, UniProt O94788); experiment: Differential scanning fluorimetry; type: binding; conditions: for DSF ΔTm (°C); (−) NAD: 200 μM compound, 4 μM ALDH1A2, absence of NAD, single experiment in quadruplicate
T1 sequence (O94788 27-518): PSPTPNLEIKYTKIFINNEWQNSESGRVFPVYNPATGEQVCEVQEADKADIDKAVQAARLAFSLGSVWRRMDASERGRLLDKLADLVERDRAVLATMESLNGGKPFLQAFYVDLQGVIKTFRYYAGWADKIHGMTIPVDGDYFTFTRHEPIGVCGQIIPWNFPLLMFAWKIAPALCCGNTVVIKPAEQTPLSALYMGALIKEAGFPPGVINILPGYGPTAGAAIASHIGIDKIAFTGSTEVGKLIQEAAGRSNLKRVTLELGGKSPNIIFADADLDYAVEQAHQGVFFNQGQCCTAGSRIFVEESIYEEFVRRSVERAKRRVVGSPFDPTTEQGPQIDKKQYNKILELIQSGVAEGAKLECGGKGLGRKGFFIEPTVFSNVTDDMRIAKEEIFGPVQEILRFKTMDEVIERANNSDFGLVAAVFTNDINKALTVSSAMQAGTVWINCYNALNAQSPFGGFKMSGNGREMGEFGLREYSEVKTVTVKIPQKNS
In short: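 Truncated human ALDH1A2 (residues 27–518) expressed in E. coli BL21Star (DE3), His-tag removed by PreScission protease, purified as a tetramer. Fluorescence read at 620 nm (ROX channel) during thermal melt, in quadruplicate. ΔTm taken against unliganded enzyme with 2% DMSO.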

[2] = biological target: the molecule itself; experiment: crystal structure

Molecule | DSF ΔTm (°C); (−) NAD [1] [°C] | further results
CS(=O)(=O)c1ccc(-c2nn(-c3ccc(C#N)cc3)cc2C(=O)Nc2cccc(F)c2)cc1 [CM121] | 5.4 ± 0.15 | –
NC(=O)c1ccc[n+]([C@@H]2O[C@H](COP(=O)([O-])OP(=O)(O)OC[C@H]3O[C@@H](n4cnc5c(N)ncnc54)[C@H](O)[C@@H]3O)[C@@H](O)[C@H]2O)c1 [NAD] | – | DSF ΔTm (°C); (+) NAD ([1]; 1 mM NAD+ alone, no inhibitor): 2.6 ± 0.04 °C
O=C(NCCCCCCCCNC(=O)C(Cl)Cl)C(Cl)Cl [WIN18,446, reference compound] | 7.6 ± 0.17 | –
human ALDH1A2 (residues 27-518) (enzyme, UniProt O94788 27-518, looked up) PSPTPNLEIKYTKIFINNEWQNSESGRVFPVYNPATGEQVCEVQEADKADIDKAVQAARLAFSLGSVWRRMDASERGRLLDKLADLVERDRAVLATMESLNGGKPFLQAFYVDLQGVIKTFRYYAGWADKIHGMTIPVDGDYFTFTRHEPIGVCGQIIPWNFPLLMFAWKIAPALCCGNTVVIKPAEQTPLSALYMGALIKEAGFPPGVINILPGYGPTAGAAIASHIGIDKIAFTGSTEVGKLIQEAAGRSNLKRVTLELGGKSPNIIFADADLDYAVEQAHQGVFFNQGQCCTAGSRIFVEESIYEEFVRRSVERAKRRVVGSPFDPTTEQGPQIDKKQYNKILELIQSGVAEGAKLECGGKGLGRKGFFIEPTVFSNVTDDMRIAKEEIFGPVQEILRFKTMDEVIERANNSDFGLVAAVFTNDINKALTVSSAMQAGTVWINCYNALNAQSPFGGFKMSGNGREMGEFGLREYSEVKTVTVKIPQKNS | – | stoichiometry N [2]: 4
